Results: article PMC7658932 (ACS Omega, 2020)

Key:
[1] = Radiolabeling efficiency/kinetics of chelators with ^90Y; format: physicochemical; conditions: pH 5.5, RT, TLC, triplicate
Procedure, shortened: (§1)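 Test compound (20 μg) in Chelex-treated 0.25 M NH4OAc (pH 5.5) was mixed with 90YCl3 or 177LuCl3 (2.22 MBq, 60 μCi, in 0.05 M HCl) using acid-washed, metal-free plasticware. The mixture was shaken at 1000 rpm at RT for 1 h. Aliquots taken at set times were run on silica gel ITLC in acetonitrile/water 3:2 and scanned by radio-TLC. Complex ran at ~50 mm, free radionuclide at ~30 mm.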

[2] = Radiolabeling efficiency/kinetics of chelators with ^177Lu; format: physicochemical; conditions: 1 min, pH 5.5, RT, TLC, triplicate
Procedure, shortened: as §1

SMILES: O=C(O)CN1CCN(CCN(CC(=O)O)CC(=O)O)CCN(CC(CCCc2ccc([N+](=O)[O-])cc2)N(CC(=O)O)CC(=O)O)CC1 (stereo not drawn) [3p-C-NEPA, 2-{[2-(4-{2-[Bis(carboxymethyl)amino]-5-(4-nitrophenyl)pentyl}-7-(carboxymethyl)-1,4,7-triazonan-1-yl)ethyl](carboxymethyl)amino}acetic acid]
- radiolabeling efficiency (%) ([1]; 1 min): > 97%
- radiolabeling efficiency (%) ([1]; 10 min): > 99%
- radiolabeling efficiency (%) [2]: > 97%
